Reference: ChEMBL document CHEMBL4706591, “Diphenyl triazine hybrids inhibit α-synuclein fibrillogenesis: Design, synthesis and in vitro efficacy studies” (Eur J Med Chem, 2020)
The source made the active and inactive calls. The rule behind the calls is not given here.

Key:
[1] = Solubility of the compound in sodium phosphate buffer at pH 7.4; format: physicochemical
[2] = Aggregation property of the compound assessed as change in ThT fluorescence in presence of Thioflavin T; format: physicochemical; settings: 336 h; time 2 weeks
Summary of the method: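 Compound alone incubated with ThT without α-syn for over 2 weeks; ThT fluorescence monitored to exclude self-aggregation interference.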

[3] = target: Alpha-synuclein (Homo sapiens) (UniProt P37840); assay: Inhibition of recombinant alpha-synuclein (unknown origin) aggregation expressed in Escherichia coli BL21 (DE3) cells assessed as lag time at 1:1 compound-protein molar ratio measured for every 30 mins in presence of ThT by spectrofluorometry (reference value: 15.1 +/- 0.9 hrs)
Summary of the method: (§1)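 Recombinant α-syn from E. coli BL21(DE3), extracted by osmotic shock, purified on DEAE-Sepharose with 50–500 mM NaCl gradient. Run at 37 °C; Ex 440/Em 485 nm read every 30 min after 30 s orbital shaking, until plateau. Four wells each. Each well fitted to a sigmoid giving t1/2, kapp = 1/τ, and tlag from lag/elongation intercept, then averaged; Student's t-test.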

[4] = target: Alpha-synuclein (Homo sapiens) (UniProt P37840); assay: Inhibition of recombinant alpha-synuclein (unknown origin) aggregation expressed in Escherichia coli BL21 (DE3) cells at 1:1 compound-protein molar ratio measured for every 30 mins in presence of ThT by spectrofluorometry; summary of the method: as §1
[5] = target: Alpha-synuclein (Homo sapiens) (UniProt P37840); assay: Inhibition of recombinant alpha-synuclein (unknown origin) aggregation expressed in Escherichia coli BL21 (DE3) cells assessed as elongation phase time at 1:1 compound-protein molar ratio measured for every 30 mins in presence of ThT by spectrofluorometry (reference value: 31.2 +/- 0.6 hrs); settings: dose 70.0 µM; summary of the method: as §1
[6] = target: Alpha-synuclein (Homo sapiens) (UniProt P37840); assay: Inhibition of recombinant alpha-synuclein (unknown origin) aggregation expressed in Escherichia coli BL21 (DE3) cells assessed as apparent elongation rate constant at 1:1 compound-protein molar ratio measured for every 30 mins in presence of ThT by spectrofluorometry (reference value: 108.7 +/- 1.8 10^-3/hr); summary of the method: as §1
[7] = target: Alpha-synuclein (Homo sapiens) (UniProt P37840); assay: Inhibition of recombinant alpha-synuclein (unknown origin) aggregation expressed in Escherichia coli BL21 (DE3) cells assessed as final plateau fluorescence at 1:1 compound-protein molar ratio measured for every 30 mins in presence of ThT by spectrofluorometry relative to control; summary of the method: as §1
MEF [8] = assay: Cytotoxicity against mouse MEF cells at 10 uM incubated for 24 hrs by MTT assay; format: cell-based
Summary of the method: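 MEF cells grown in DMEM with 10% FBS and 1% penicillin-streptomycin to about 80% confluency. Cells trypsinized, plated, and left 24 h at 37 °C in humidified CO2. Compound added at 10 µM in triplicate with DMSO vehicle control, 24 h. MTT 0.5 mg/mL for 4 h in dark, formazan dissolved in DMSO, absorbance read at 570 nm. Mean ± SEM of three independent replicates.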

[9] = target: Alpha-synuclein (Homo sapiens) (UniProt P37840); assay: Disruption of recombinant preformed alpha-synuclein (unknown origin) aggregation expressed in Escherichia coli BL21 (DE3) at 20 uM incubated for 5 days by ThT dye based inverted fluorescence microscopic analysis; settings: time 5.0 day
Summary of the method: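 Preformed α-syn aggregates incubated with compound at 1:1 molar ratio at 37 °C for 5 days, without ThT, in a sealed plate, one well each. Samples then stained with ThT and imaged on an inverted fluorescence microscope through a FITC filter with constant imaging parameters.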

MEF [10] = assay: Cytotoxicity against mouse MEF cells at 10 uM incubated for 24 hrs in presence of aggregated alpha-synuclein by MTT assay; format: cell-based
Summary of the method: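 MEF cells cultured and plated as for the compound-only cytotoxicity assay. Cells treated in triplicate for 24 h with monomeric α-syn, aggregated α-syn, or α-syn aggregated in presence of compound at 1:1. Viability read by MTT (0.5 mg/mL, 4 h, 570 nm). Mean ± SEM, three replicates; Student's t-test, p<0.05.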

[11] = target: Alpha-synuclein (Homo sapiens) (UniProt P37840); assay: Inhibition of recombinant alpha-synuclein (unknown origin) aggregation expressed in Escherichia coli BL21 (DE3) cells assessed as reduction in fluorescent labeled aggregates at 20 uM incubated for >=66 hrs by ThT dye based inverted fluorescence microscopic analysis; settings: time hrs >=66
Summary of the method: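 After the ThT kinetic run (about 66 h), 10 µL of control or compound-incubated α-syn mixed with 20 µM ThT was placed on a glass slide under a coverslip. Imaged on an inverted fluorescence microscope, FITC filter, 100× oil objective, with constant laser power and intensity.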

Row | SMILES | solubility [1] | Activity [2] | Tlag [3] [h] | inhibition [4] | T1/2 [5] [h] | Kapp [6] | inhibition [7] [%] | Activity (MEF [8]) | inhibition [9] | Activity (MEF [10]) | inhibition [11]
1 | O=C(CSc1nnc(-c2ccccc2)c(-c2ccccc2)n1)N1CCN(S(=O)(=O)c2ccc(Cl)cc2Cl)CC1 | Insoluble | Not Active | 13.9 | Active | 30.4 | 122 10^-3/hr |  |  |  |  | 
2 | CC(=O)Nc1ccc(S(=O)(=O)N2CCN(C(=O)CSc3nnc(-c4ccccc4)c(-c4ccccc4)n3)CC2)cc1F | Insoluble | Not Active | 14.9 | Active | 28.1 | 121 10^-3/hr | > 50 | Non-Toxic | Active | Toxic | Active
3 | O=C(CSc1nnc(-c2ccccc2)c(-c2ccccc2)n1)N1CCN(c2ccnc3cc(Cl)ccc23)CC1 | Insoluble | Not Active | 15.9 | Active | 28.2 | 128 10^-3/hr | > 50 | Non-Toxic | Active | Toxic | Active
4 | CC(=O)Nc1ccc(S(=O)(=O)N2CCN(C(=O)CSc3nnc(-c4ccccc4)c(-c4ccccc4)n3)CC2)cc1 | Insoluble | Not Active | 14.6 | Active | 27.5 | 86.6 10^-3/hr | > 50 | Non-Toxic | Active | Non-Toxic | Active
5 | Cc1ccc(S(=O)(=O)N2CCN(C(=O)CSc3nnc(-c4ccccc4)c(-c4ccccc4)n3)CC2)cc1 | Insoluble | Not Active | 14.1 | Active | 29.4 | 118 10^-3/hr | < 40 |  |  |  | 
6 | O=C(CSc1nnc(-c2ccccc2)c(-c2ccccc2)n1)N1CCN(S(=O)(=O)c2ccc(Br)cc2)CC1 | Insoluble | Not Active | 14.4 | Active | 27 | 120 10^-3/hr | < 40 | Non-Toxic | inactive | Non-Toxic | Active
7 | O=C(CSc1nnc(-c2ccccc2)c(-c2ccccc2)n1)N1CCN(S(=O)(=O)c2ccc3ccccc3c2)CC1 | Insoluble | Not Active | 16.1 | Active | 30 | 116 10^-3/hr |  |  |  |  | 
8 | O=C(CSc1nnc(-c2ccccc2)c(-c2ccccc2)n1)N1CCN(S(=O)(=O)c2ccccc2[N+](=O)[O-])CC1 | Insoluble | Not Active | 15.3 | Active | 29.1 | 123 10^-3/hr | < 40 |  |  |  | 
